TPT1 inhibitor: inhibitors of Candida albicans tRNA 2'-phosphotransferase TPT1; recombinant caTPT1, FP RNA substrate dephosphorylation; AID 1962; 300,000 tested, 0.81% active; inhibition, % at 5 µM;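 active means inhibition above the mean of all tested compounds plus 3 SD, set per screening campaign, cut at about 24% in these data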;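 further: plate controls were DMSO alone for no effect and ferristatin control at 100 nM for full effect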
Rpn11 block: blocks the human proteasome subunit Rpn11; human 26S proteasome, Ub4-pepOG fluorescence polarization; 20S core pre-blocked with epoxomicin; inhibition, % at 20 µM; O00487; 360,000 tested, 0.59% active;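 active means inhibition at 20 µM, scaled to each plate's controls, above about 33%, limit read from the data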
HNF4A DNA FP: change in binding of human HNF4 alpha to DNA; P41235; HNF4a-FITC DNA binding, fluorescence polarization, 1 h; activity change, % at 10 µM; 360,000 tested, 0.3% active; AID 1224865; in the data active means activity change above about 30%, passing the limit was not always enough
Myeloid diff MLP: compounds promoting myeloid differentiation. ER-HoxA9 myeloid progenitors, lysozyme-GFP differentiation, flow cytometry. calls only at 10 µM. 360,000 tested, 1% active. AID 624256;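 active means normalized GFP-positive differentiation at or above the plate's own cutoff, the solvent-only control mean plus 3 SD; inconclusive means no clear call, values can overlap the other calls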;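 further: cells exposed to compound for four days before flow analysis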
CSN deneddyl inh: inhibitors of human CSN-mediated cullin deneddylation; 360,000 tested, 0.38% active; Purified CSN, SCF-Nedd8-OG deneddylation, fluorescence polarization; AID 651999; inhibition, % at 12.5 µM;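 active means pattern-corrected inhibition above about 35%, with an unprinted fluorescence ratio check between 0.5 and 1.5, limit read from the data, passing the limit was not always enough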;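 further: 0% = enzyme with substrate and 100% = substrate without enzyme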
Target sequence (Q92905 whole entry, looked up, one chain of several): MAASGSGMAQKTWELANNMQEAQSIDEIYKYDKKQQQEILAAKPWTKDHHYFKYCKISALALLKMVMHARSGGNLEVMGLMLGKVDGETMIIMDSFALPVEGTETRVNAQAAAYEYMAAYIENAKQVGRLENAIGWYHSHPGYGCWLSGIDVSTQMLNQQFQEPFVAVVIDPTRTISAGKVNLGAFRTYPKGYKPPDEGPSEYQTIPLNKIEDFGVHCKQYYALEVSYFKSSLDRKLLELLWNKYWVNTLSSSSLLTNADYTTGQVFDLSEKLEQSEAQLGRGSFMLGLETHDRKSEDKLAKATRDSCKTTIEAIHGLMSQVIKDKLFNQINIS
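test system = HEK293T-derived human Csn5 enzyme | amount = 0.24 nM Csn5 enzyme, final concentration | medium = Tris/NaCl/DTT buffer, pH 7.5 | schedule = 90 min reaction at room temperature | signal = FP | evaluation = inhibition of Csn5 cleavage, % | compound dosing = single dose of 12.5 µM compound with 0.25% DMSO | probe or stimulus = 10 nM SCFSkp2-Nedd8OG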
TPT1 inh confirm: confirmation of Candida albicans TPT1 inhibitors; shares compounds with TPT1 inhibitor; inhibition, % at 5 µM; recombinant caTPT1, fluorescence polarization, RNase T1 coupled; 2,400 tested, 74% active;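 active means inhibition above the primary screen limit, the mean inhibition of all tested compounds plus 3 SD, cut at about 25% in these data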
RNase T1 inh: counter-screen for TPT1 inhibitors: inhibitors of Aspergillus oryzae RNase T1; inhibition, % at 5 µM; shares compounds with TPT1 inhibitor; 2,400 tested, 83% active; RNase T1 cleavage, fluorescence polarization, 1536-well;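 active means inhibition above the solvent-only control well mean plus 3 SD, limit set per screening run, cut at about 23% in these data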;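 further: plate controls were DMSO wells with enzyme for no effect and wells without RNase T1 for full effect; inhibitors block cleavage so intact labeled substrate keeps polarization high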
Target sequence (P00651 whole entry, looked up): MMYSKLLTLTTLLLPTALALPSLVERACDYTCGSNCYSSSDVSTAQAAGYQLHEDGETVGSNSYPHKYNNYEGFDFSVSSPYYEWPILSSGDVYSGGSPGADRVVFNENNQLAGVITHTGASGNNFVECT
Rpn11 inh conf: confirmation of human proteasome Rpn11 inhibitors | shares compounds with Rpn11 block | purified human 26S proteasome, Ub4-pepOG fluorescence polarization; proteasome pretreated with epoxomicin | inhibition, % at 20 µM | 1,900 tested, 29% active | AID 602318
MMP-2 counter: blocks human MMP-2, flagging nonselective RPN11 hits | shares compounds with Rpn11 block | recombinant MMP-2, FRET peptide cleavage fluorescence | inhibition, % at 20 µM | 1,900 tested, 4% active | AID 602330;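 further: human MMP-2 activated beforehand with APMA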
Thrombin inh: thrombin (bovine) inhibition counter-screen; shares compounds with Rpn11 block; bovine thrombin cleavage of Ub4-pepOG, fluorescence polarization; inhibition, % at 20 µM; 1,900 tested, 13% active; AID 602333;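 active means mean inhibition at least 40% at 20 µM, or signal 3 deviations below plate average, so some actives read negative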;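 further: plate controls were thrombin with DMSO for no effect and buffer wells lacking thrombin for full effect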
An asterisk follows results filed as active; i = inactive; u = inconclusive; x = no result shown; + = active, no number; ! = repeats disagree. Most compounds without a hit are left out; they make up all but 2.3% or so of the library. Unless noted, no stated cut-off is given here; in the data, active means inhibition above about 40%; inactive means the rest.

SMILES	TPT1 inhibitor	Rpn11 block	HNF4A DNA FP	Myeloid diff MLP	CSN deneddyl inh	TPT1 inh confirm	RNase T1 inh	Rpn11 inh conf	MMP-2 counter	Thrombin inh
COc1ccccc1N=Nc1nc(-c2ccccc2)c(-c2ccccc2)[nH]1	25.2*	23.1	19.3	i	7.0	32.9*	42.1*	x	x	x
COc1ccc(C(=O)N2C(=S)NC(=O)/C2=C\c2ccc(C)cc2)cc1	34.2*	62.9*	19.3	i	43.3*	41.8*	57.0*	107.4*	20.1	75.4*
O=C(O)c1cc(-c2ccco2)nn1-c1cccc(Cl)c1	28.5*	42.2*	-40.8	i	25.7	24.9*	31.6*	18.6	15.2	6.2
COc1cc(/C=N/Nc2snc(SC)c2C#N)ccc1O	0.6	-2.9	0.2	i	-0.9	x	x	x	x	x
Cc1ccc2c(-c3csc(N)n3)c[nH]c2c1	26.2*	x	x	x	x	14.6	26.6*	x	x	x
Cc1csc(Nc2ccccc2)n1	+	1.7	2.2	i	3.8	2.5	8.8	x	x	x
CCCCNC(=O)C(NC(=O)c1cccnc1)C(=O)c1ccccc1 (stereo not drawn)	x	11.4	1.5	i	1.8	x	x	x	x	x
O=C(NC(=S)Nc1ccc(S(=O)(=O)Nc2nccs2)cc1)c1ccc(Br)o1	2.4	8.0	17.6	i	5.2	x	x	x	x	x
Fc1ccc(C2CCCCN2Cc2nc(CC3CC3)no2)cc1 (stereo not drawn)	5.4	-3.9	-2.3	i	-0.9	x	x	x	x	x
Cc1ccc(C(=O)OCC(=O)c2ccccc2)cc1	2.9	6.6	1.9	i	0.8	x	x	x	x	x
Cc1ccc(N2C(=O)C3C4C=CC(CC4)C3C2=O)c([N+](=O)[O-])c1 (stereo not drawn)	-1.1	-7.6	6.6	i	2.7	x	x	x	x	x
O=C1CCCC(O)=C1N=Nc1ccc(Cl)c(Cl)c1	-1.4	1.1	0.5	i	0.0	x	x	x	x	x
CSc1ccc(/C=C/C(=O)c2c(O)cc(C)oc2=O)cc1	72.8*	53.4*	2.7	i	10.8	25.9*	46.3*	70.3*	-11.1	131.1*
Cn1nc(-c2ccccc2)cc1NC(=O)[C@@H]1O[C@H](CO)[C@H](O)[C@H](O)[C@H]1O	x	-5.8	1.3	i	-0.1	x	x	x	x	x
Cc1cc(C(=O)CCl)c(C)n1-c1c(C)n(C)n(-c2ccccc2)c1=O	-2.0	-0.8	6.1	x	-0.1	x	x	x	x	x
COc1ccc(/C=C2\CC/C(=C\c3ccc(OC)cc3OC)C2=O)c(OC)c1	147.6*	x	123.6	i	78.9	148.5*	137.5*	x	x	x
O=C(Nc1ccccc1F)C(=Cc1sc(N2CCOCC2)nc1-c1ccccc1)C(=O)Nc1ccccc1F	48.3*	-63.6	-55.3	i	-14.9	-24.3	-2.7	x	x	x
OC(c1ccc(F)cc1)c1ncc(-c2ccc3ccccc3c2)[nH]1 (stereo not drawn)	x	-9.5	4.7	i	2.2	x	x	x	x	x
Cn1c(CO)cnc1S(=O)(=O)Cc1ccc([N+](=O)[O-])cc1	-0.6	1.8	-1.8	i	1.6	x	x	x	x	x
CC1(C(=O)Nc2ccc(F)cc2F)CCN1C(=O)CCC1CCCC1 (stereo not drawn)	x	-22.8	-1.1	i	2.1	x	x	x	x	x
COC(=O)[C@H]1[C@H]2C[C@@H]3c4[nH]c5cc(OC)ccc5c4CCN3C[C@H]2C[C@@H](OC(=O)/C=C/c2cc(OC)c(OC)c(OC)c2)[C@@H]1OC	38.4*	28.5	23.1	i	0.0	35.5*	48.0*	x	x	x
COc1cc(/C=C/c2nc3ccccc3c(=O)[nH]2)cc(Cl)c1O	40.6*	69.0*	40.3*	i	21.2	71.5*	74.4*	1.8	12.5	157.8*
COc1ccc(N=Nc2nc(-c3ccccc3)c(-c3ccccc3)[nH]2)cc1	31.4*	39.4*	19.9	i	9.7	43.4*	56.5*	8.4	13.1	-6.5
Nc1c(C(=O)N/N=C/c2ccc(F)cc2)oc2nc(-c3ccccc3)cc(-c3ccco3)c12	34.2*	43.9*	32.8	i	10.2	108.7*	111.5*	94.4*	-18.5	20.4
COC(=O)c1ccc(OC(C)C(=O)c2ccc(C)cc2)cc1 (stereo not drawn)	-3.8	-3.9	-1.1	i	-5.8	x	x	x	x	x
SMILES	TPT1 inhibitor	Rpn11 block	HNF4A DNA FP	Myeloid diff MLP	CSN deneddyl inh	TPT1 inh confirm	RNase T1 inh	Rpn11 inh conf	MMP-2 counter	Thrombin inh
Oc1ccccc1N=Nc1nc(-c2ccccc2)c(-c2ccccc2)[nH]1	45.7*	54.5*	22.8	u	4.6	57.9*	69.0*	22.7	10.4	20.1
C[C@H]1CN([C@@H](C)CO)C(=O)CCCn2cc(nn2)CO[C@@H]1CN(C)C(=O)Nc1ccccc1C(F)(F)F	x	-4.9	7.2	i	-7.0	x	x	x	x	x
CN(C)S(=O)(=O)c1cccc(C(=O)Nc2ccc(Cl)cn2)c1	27.4*	-2.1	5.0	i	-0.2	8.2	8.2	x	x	x
Cc1cccc(C)c1NC(=O)C(C1CC1)n1c(-c2ccc(-c3ccccc3)cc2)nc2ccccc21 (stereo not drawn)	x	x	-2.8	i	-1.5	x	x	x	x	x
COc1cc(C(=O)Nc2cc(-c3ccccc3)[nH]n2)cc(OC)c1OC	-1.1	-1.4	1.1	i	0.2	x	x	x	x	x
Nc1ccc(C(=O)N/N=C/c2sc(N3CCOCC3)nc2-c2ccccc2)cc1	-3.0	4.2	-1.4	i	2.0	x	x	x	x	x
CC1(Cc2ccc(C(F)(F)F)o2)C(=O)Nc2cc(-c3ccc(F)cc3F)ccc21 (stereo not drawn)	x	2.4	-0.2	i	2.3	x	x	x	x	x
O=C(O)CCN1C(=O)/C(=C/c2ccc(-c3nc4ccccc4s3)o2)SC1=S	30.6*	+	59.9*	+	193.0	46.3*	66.3*	172.8*	-17.2	34.7
O=c1nc(/C=C/c2cccn2-c2ccc([N+](=O)[O-])cc2)cc(C(F)(F)F)[nH]1	83.7*	40.2*	4.7	i	18.0	46.9*	66.0*	28.6	18.0	14.9
COc1nc(N)c(S(=O)(=O)c2ccccc2)cc1C#N	29.8*	54.1*	15.8	i	12.2	29.8*	40.9*	13.0	-38.9	-10.8
CCCCCCN1C=CC=C/C1=C\C=C(C#N)C#N	61.2*	62.0*	22.4	i	7.9	73.0*	84.0*	3.9	-4.9	11.3

Compound activity from PubChem.
